Consider three molecules from publication PMC6260118 (Thrombosis and Haemostasis, 2017).

Read-outs that look alike come from different tables or passages of the source. Some results are limits rather than exact numbers.

Data set [1] is described as follows: Pharmacokinetics of ciraparantag and metabolite BAP in serum/plasma and urine. Type of data set: in vivo, human. To be noted: for dose proportionality of pharmacokinetics: based on Cmax and t½, 5-300 mg. In outline: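 Healthy non-smoking adults aged 18–65 received single escalating doses of test compound from 5 to 300 mg. Each dose was a sterile aqueous solution given by slow IV injection into an indwelling catheter, alone and, after at least four days' washout, about 3 h after oral edoxaban 60 mg. Parent compound and its piperazine metabolite were measured in serum/plasma and in urine pooled over the first 24 h.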

A short description of data set [2]: Phase I safety and tolerability, adverse events. Type of data set: in vivo, human. Put shortly: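 The trial was a randomised, double-blind, placebo-controlled phase I study with eight cohorts of 10 healthy subjects each, randomised 8:2 to test compound or saline. Single IV doses were given alone and then about 3 h after edoxaban 60 mg orally. Safety was assessed in everyone dosed at least once: adverse events, vital signs, pulse oximetry, ECGs, clinical laboratory tests, fecal occult blood and concomitant medications. Treatment-emergent events were those starting on or after dosing.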

The subject of data set [3] is edoxaban-induced anticoagulation. Description: Whole blood clotting time. Type of data set: in vivo, human. In outline:
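Native whole blood was tested in glass tubes with no activator or anticoagulant, three tubes of 0.5 ml each. Clotting time was read by tilt-tube visual inspection. Testing began in Period 2 of the 50 mg cohort and continued in all later cohorts, and the 25 mg cohort was repeated with it. IV test compound or saline was given about 3 h after edoxaban 60 mg orally, with follow-up to 24 h. Groups were compared by ANOVA with Tukey HSD, p<0.05.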

Data set [4] relates to clot fibrin. Type of data set: in vivo, human.
In data set [5] the test system is edoxaban-induced anticoagulation. Put plainly: Whole blood point-of-care prothrombin time. Type of data set: in vivo, human. Conditions: within cohorts and across escalating dose cohorts. In outline:
(§1)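 Whole blood was tested serially by point-of-care prothrombin time and by thromboelastography reaction time. Subjects were healthy volunteers in escalating-dose cohorts of 8 active and 2 placebo. They received single slow IV test compound or saline about 3 h after a single 60 mg oral dose of edoxaban.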

The test system is the same in data set [6]. Description: Thromboelastography reaction time. Format: in vivo, human. To be noted: within cohorts and across escalating dose cohorts. Put shortly: as §1
The conditions of data set [7]: cited from earlier work.
For data set [8], the system named is plasma proteins. Conditions: cited from earlier work.
Data set [9] concerns hepatic cytochrome enzymes or membrane transporters. Conditions: cited from earlier work.
Data set [10] has as its system anticoagulant-induced bleeding. Conditions: pre-clinical animal models of anticoagulant-induced bleeding; cited from earlier work.
The mark [11] stands for this setting: ciraparantag arm N=66, number (% of subjects).
Where [12] appears, read: single IV dose 100 to 300 mg following edoxaban 60 mg.

Take `NCCCN1CCN(CCCN)CC1` [BAP, 1,4-bis(3-aminopropyl)-piperazine]: the “dose proportionality of pharmacokinetics” value in [1] is “dose-proportional pharmacokinetics”.

As for `N=C(N)NCCC[C@H](N)C(=O)NCCCN1CCN(CCCNC(=O)[C@@H](N)CCCNC(=N)N)CC1` [ciraparantag], in data set [2] (ciraparantag arm N=66), the “Number of subjects who died” value is 0 and the “Number of subjects with SAE” value was determined as 0. Besides, the “Number of AEs” value in [2] (ciraparantag arm N=66, all single IV doses, Periods 1 and 2) turned out to be 204. Also, in data set [2] (setting [11]), the “Number of AEs per subject: 0” value is given as 17 (25.8 %), the “Number of AEs per subject: 1” value is listed as 10 (15.2 %), the “Number of AEs per subject: 2–3” value is 16 (24.2 %) and the “Number of AEs per subject: 4–5” value is 9 (13.6 %). Moreover, in [2] (setting [11]), the “Number of AEs per subject: >5” value was 14 (21.2 %), the “Number of subjects with AE” value is 49 (74.2 %), the “Number of subjects with AE related to Ciraparantag/Placebo” value is recorded as 36 (54.5 %) and the “Number of subjects with AE related to edoxaban” value is 5 (7.6 %). Also, in data set [2] (setting [11]), the “Number of subjects with AE related to study drug” value was 38 (57.6 %) and the “Number of subjects with TEAE” value is recorded as 49 (74.2 %). Further, the “Changes in blood counts, blood chemistries (electrolytes, bilirubin, hepatic enzymes) or electrocardiograms” value in data set [2] (healthy subjects, single IV doses 5-300 mg) is given as “no significant changes”. In [1], the “dose proportionality of pharmacokinetics” value is listed as “dose-proportional pharmacokinetics”. Also, in data set [1] (healthy subjects), the main elimination route entry is listed as “Renal excretion of ciraparantag metabolite”. Moreover, the half-life – broadly, the time in which the quantity being followed falls by half – in data set [1] (human, serum, iv, 5 mg) is approximately 12 min. Moreover, the maximum concentration (Cmax) – broadly, the maximum level reached in the sampled fluid or tissue – in [1] (human, serum, iv, 300 mg) is approximately 10600 ng/mL. In data set [3] (50 mg ciraparantag IV after edoxaban 60 mg), the “reversal of edoxaban-induced anticoagulation (WBCT) within 10 min” value was “Significant reversal”. Further, the “reversal of edoxaban-induced anticoagulation (WBCT)” value in data set [3] (100–300 mg ciraparantag IV (Cohorts 5 to 7) after edoxaban 60 mg) was “essentially full reversal”. The “effect on WBCT” value in [3] (ciraparantag in the absence of edoxaban) is reported as “no effect”. In [3] (setting [12]), the “duration of reversal of anticoagulation” value is given as “at least 24 hours” and the “time to full reversal of anticoagulation” value was not above 10 min. Further, the anticoagulation above baseline result in [3] (within 30 min of injection, after therapeutic dose of edoxaban) is reported as “less than 10%”. Further, in data set [4] (25 mg ciraparantag after edoxaban 60 mg, partial reversal), the mean fibrin diameter was approximately 200 nm. The mean fibrin diameter in data set [4] (100 mg ciraparantag after edoxaban 60 mg, full reversal) is on record as approximately 250 nm. Further, the mean fibrin diameter in data set [4] (300 mg ciraparantag after edoxaban 60 mg, full reversal) is approximately 250 nm. Moreover, in data set [4] (single i.v. dose of 100 mg ciraparantag after edoxaban), the “time to restoration of fibrin strands to baseline levels” value is reported as not above 30 min. Also, the “change in mean PoC-PT” value in data set [5] was “no change over time”. Also, in data set [6], the “change in mean TEG-R” value was “no change over time”. Besides, the “binding to a selected spectrum of cardiovascular and antiepileptic drugs” value in [7] is on record as “no binding”. The binding to anticoagulants entry in data set [7] (non-covalent hydrogen bonding and charge-charge interactions) is “binds similarly to the new oral Xa inhibitors, edoxaban, rivaroxaban and apixaban, and to the oral thrombin inhibitor, dabigatran, but not to argatroban or warfarin”. The “binding to plasma proteins” value in data set [8] is listed as “no significant binding”. Further, in [9], the “interaction with hepatic cytochrome enzymes or membrane transporters” value is on record as “does not interact substantially”. The blood loss result in data set [10] is recorded as “reduces blood loss to baseline levels”.

For `CN1CCc2nc(C(=O)N[C@@H]3C[C@@H](C(=O)N(C)C)CC[C@@H]3NC(=O)C(=O)Nc3ccc(Cl)cn3)sc2C1` [edoxaban, reference compound], in [3] (edoxaban 60 mg oral), the “effect on WBCT” value is “significant elevation”. The mean fibrin diameter in data set [4] (edoxaban anticoagulation without reversal, native state ∼250 nm) is given as approximately 125 nm.
